Data published in ChEMBL document CHEMBL1153333, “Structure-activity relationship studies of curcumin analogues” (Bioorg Med Chem Lett, 2009).

Tests used:
MCF7 [1] = experiment: Antiproliferative activity against human MCF7 cells after 72 hrs by MTT assay; assay type: functional, cell-based; settings: MCF7, 72 h
MDA-MB-231 [2] = experiment: Antiproliferative activity against human MDA-MB-231 cells after 72 hrs by MTT assay; assay type: functional, cell-based; settings: MDA-MB-231, 72 h
PC-3 = experiment: Antiproliferative activity against human PC3 cells after 72 hrs by MTT assay; assay type: functional, cell-based; settings: PC-3, 72 h
LNCaP [3] = experiment: Antiproliferative activity against human LNCAP cells after 72 hrs by MTT assay; assay type: functional, cell-based
[4] = Antiproliferative activity against human MCF10A cells after 72 hrs by MTT assay; assay type: cell-based; settings: MCF-10A
Procedure, shortened: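 Spontaneously immortalized, non-malignant human mammary epithelial MCF-10A cells were exposed to compounds for 72 h. Viability was read by MTT assay, and IC50 was taken from that read-out.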

MCF-10A = experiment: Ratio of IC50 for human MCF10A cells to IC50 for human PC3 cells
Procedure, shortened: (§1)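 Selectivity ratio is the IC50 on non-malignant MCF-10A cells divided by the IC50 on the cancer cell line.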

LNCaP [5] = experiment: Ratio of IC50 for human MCF10A cells to IC50 for human LNCAP cells; procedure, shortened: as §1
MDA-MB-231 [6] = experiment: Ratio of IC50 for human MCF10A cells to IC50 for human MDA-MB-231 cells; procedure, shortened: as §1
MCF7 [7] = experiment: Ratio of IC50 for human MCF10A cells to IC50 for human MCF7 cells; procedure, shortened: as §1

SMILES | IC50 (MCF7 [1]) | IC50 (MDA-MB-231 [2]) | IC50 (PC-3) | IC50 (LNCaP [3]) | IC50 [4] | Ratio IC50 (MCF-10A) | Ratio IC50 (LNCaP [5]) | Ratio IC50 (MDA-MB-231 [6]) | Ratio IC50 (MCF7 [7])
COc1cc(/C=C/C(=O)/C=C/c2ccc(OS(N)(=O)=O)c(OC)c2)ccc1OS(N)(=O)=O | 6.6 µM | 1.7 µM | 6.1 µM | 2.4 µM |  |  |  |  | 
COc1cc(/C=C/C(O)=C/C(=O)/C=C/c2ccc(OC)c(OC)c2)ccc1O [METHYLCURCUMIN] | 15.4 µM | 7.2 µM | 20.9 µM | 6.8 µM |  |  |  |  | 
COc1ccc(/C=C/C(=O)/C=C/c2ccc(OC)c(O)c2)cc1O | 2.9 µM | 3.1 µM | 5.9 µM | 2.6 µM |  |  |  |  | 
COc1cc(/C=C/C(=O)/C=C(O)/C=C/c2ccc(OS(N)(=O)=O)c(OC)c2)ccc1OS(N)(=O)=O | 5.5 µM | 3.1 µM | 7.5 µM | 5.9 µM |  |  |  |  | 
COc1cc(/C=C/C(=O)/C=C(O)/C=C/c2cc(OC)c(OS(N)(=O)=O)c(OC)c2)cc(OC)c1OS(N)(=O)=O | 4.7 µM | 5.5 µM | 13.1 µM | 10.4 µM |  |  |  |  | 
COc1cccc(/C=C/C(=O)/C=C(O)/C=C/c2cccc(OC)c2)c1 | 25.9 µM | 31.9 µM | 40 µM | 34.7 µM |  |  |  |  | 
COc1ccc(/C=C/C(=O)/C=C(O)/C=C/c2ccc(OC)c(O)c2)cc1O | > 40 µM | > 40 µM | > 40 µM | > 40 µM |  |  |  |  | 
COc1cc(/C=C/C(=O)CC(=O)/C=C/c2ccc(O)c(OC)c2)ccc1O [CURCUMIN] | 21.5 µM | 25.6 µM | 19.8 µM | 19.6 µM | 30.1 µM |  |  |  | 
O=C(/C=C/c1ccc(O)cc1)CC(=O)/C=C/c1ccc(O)cc1 [BISDEMETHOXYCURCUMIN] | 24.3 µM | 21.9 µM | 27.3 µM | 19.7 µM |  |  |  |  | 
COc1cc(/C=C/C(=O)/C=C/c2ccc(O)c(OC)c2)ccc1O | 2.4 µM | 2.8 µM | 3.9 µM | 2.7 µM |  |  |  |  | 
COc1ccc(/C=C/C(=O)/C=C/c2ccc(OC)c(OC)c2)cc1OC | 2.5 µM | 1.6 µM | 2.9 µM | 2.2 µM |  |  |  |  | 
CC(=O)Oc1ccc(/C=C/C(=O)/C=C(O)/C=C/c2ccc(OC(C)=O)c(OC(C)=O)c2)cc1OC(C)=O | 17.8 µM | 12.3 µM | 12.9 µM | 20.2 µM |  |  |  |  | 
O=C(/C=C/c1ccc(O)cc1)/C=C/c1ccc(O)cc1 | 6.9 µM | 3.9 µM | 9.5 µM | 5.8 µM |  |  |  |  | 
COc1cc(/C=C/C(=O)/C=C/c2cc(OC)c(OS(N)(=O)=O)c(OC)c2)cc(OC)c1OS(N)(=O)=O | 1.5 µM | 0.6 µM | 2.4 µM | 1.9 µM |  |  |  |  | 
COc1ccc(/C=C/C(=O)/C=C(O)/C=C/c2ccc(OC)c(OC)c2)cc1OC [DIMETHYLCURCUMIN] | 5.4 µM | 4.9 µM | 5.9 µM | 3.9 µM | 31.5 µM |  |  |  | 
NS(=O)(=O)Oc1ccc(/C=C/C(=O)/C=C/c2ccc(OS(N)(=O)=O)cc2)cc1 | 3.5 µM | 4.2 µM | 5.1 µM | 5.1 µM |  |  |  |  | 
COc1cc(/C=C/c2cc(/C=C/c3ccc(O)c(OC)c3)n(C)n2)ccc1O | 15.8 µM | 20.4 µM | 16.2 µM | 12.1 µM |  |  |  |  | 
COc1ccc(/C=C/C(=O)/C=C(O)/C=C/c2ccc(OC)c(OS(N)(=O)=O)c2)cc1OS(N)(=O)=O | 5.5 µM | 6.5 µM | 7.4 µM | 7.7 µM |  |  |  |  | 
COc1cc(/C=C/C(O)=C/C(=O)/C=C/c2ccc(OS(N)(=O)=O)c(OC)c2)ccc1O | 15.1 µM | 14.3 µM | 19.3 µM | 20 µM |  |  |  |  | 
COc1cc(OC)c(/C=C/C(=O)/C=C/c2c(OC)cc(OC)cc2OC)c(OC)c1 | 0.4 µM | 0.6 µM | 2.1 µM | 0.5 µM | > 50 µM | 25 | 25 | 25 | 25
COc1cc(/C=C/C(=O)/C=C/c2cc(OC)c(O)c(OC)c2)cc(OC)c1O | 1.7 µM | 2.7 µM | 3.6 µM | 2.5 µM |  |  |  |  | 
COc1cc(OC)c(OC)cc1/C=C/C(=O)/C=C/c1cc(OC)c(OC)cc1OC | 2.4 µM | 2.4 µM | 4.6 µM | 1.7 µM | > 50 µM | >=5 | >=5 | >=5 | >=5
COc1cc(/C=C/C(=O)/C=C/c2cc(OC)cc(OC)c2)cc(OC)c1 | 2.7 µM | 1.5 µM | 2.5 µM | 2.1 µM | > 50 µM | >=5 | >=5 | >=5 | >=5
COc1cc(/C=C/c2cc(/C=C/c3ccc(O)c(OC)c3)[nH]n2)ccc1O [CURCUMIN PYRAZOLE] | 5.9 µM | 6.6 µM | 5.6 µM | 3.4 µM | > 50 µM | >=5 | >=5 | >=5 | >=5
